What was measured:
[1] = tested on: Rattus norvegicus; test: Antihypertensive activity in spontaneous hypertensive rat model assessed as decrease in blood pressure at 100 mg/kg, po administered for 2 to 4 days measured on day 2 to day 4; format: functional
Outline: (§1)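 SHR, 4–6 per drug, were dosed daily by gavage for 2 or 4 consecutive days in 3% cornstarch, 5% PEG-400 and 1 drop Tween 80 per mL. After 1 h acclimation, systolic pressure was read by tail-cuff (inflated to 250 mmHg, then lowered; pulse reemergence), at least three readings, at 1, 2, 3 and 24 h post-dose. The peak fall is scored: +, <20 mm up to >80 mm.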

[2] = tested on: Rattus norvegicus; test: Antihypertensive activity in spontaneous hypertensive rat model assessed as decrease in blood pressure at 200 mg/kg, po administered for 2 to 4 days measured on day 2 to day 4; format: functional; outline: as §1
[3] = tested on: Canis familiaris; test: Toxicity in unanesthetized renal hypertensive Mongrel dog model assessed as change in heart rate at 30 mg/kg, po qd measured on day 1; format: organism-based, Canis lupus familiaris; design: dose 30 mg/kg, route oral; conditions: in vivo
Outline: (§2)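 Heart rate in unanesthetized renal hypertensive dogs was counted manually from the transducer-recorded arterial pressure trace. Oral dosing was once daily as solid in a gelatin capsule. Readings were at 1.5, 3, 6 and 24 h post-dose, and the maximum change per daily session is reported.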

[4] = tested on: Canis familiaris; test: Toxicity in unanesthetized renal hypertensive Mongrel dog model assessed as emesis at 30 mg/kg, po qd measured on day 1 to 4; format: organism-based, Canis lupus familiaris; design: dose 30 mg/kg, route oral; conditions: in vivo
[5] = tested on: Canis familiaris; test: Toxicity in unanesthetized renal hypertensive Mongrel dog model assessed as change in heart rate at 30 mg/kg, po qd measured on day 2; format: organism-based, Canis lupus familiaris; design: dose 30 mg/kg, route oral; conditions: in vivo; outline: as §2
[6] = tested on: Rattus norvegicus; test: Toxicity in spontaneous hypertensive rat model assessed as bradycardia at 200 mg/kg, po administered for 2 to 4 days; format: organism-based; design: dose 200 mg/kg, route oral; conditions: in vivo
Outline: (§3)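 Heart rate in SHR was counted from tail-cuff pressure pulses after 1 h acclimation. Rats (4–6 per drug) were gavaged daily for 2 or 4 days at 100 mg/kg (sometimes 200 mg/kg) in 3% cornstarch, 5% PEG-400 and 1 drop Tween 80 per mL. Recordings were at 1, 2, 3 and 24 h after each dose.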

[7] = tested on: Squirrel monkey; test: Antihypertensive activity in normotensive squirrel monkey model assessed as decrease in systolic blood pressure at 100 mg/kg, po qd measured on day 3 by sphygmomanometry; format: functional, Saimiri sciureus, Artery
Outline: (§4)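 Restrained squirrel monkeys of either sex with tails warmed by infrared lamp. Systolic pressure was measured indirectly with a tail-base occlusion cuff and pulse transducer. Doses were given daily by gavage as a suspension in 3% cornstarch, 5% PEG-400 and 1 drop Tween 80 per 10 mL. Readings were taken 1.5, 3, 5 and 24 h post-dose. Values are the peak change after each dose, analysed by paired t test.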

[8] = tested on: Squirrel monkey; test: Toxicity in normotensive squirrel monkey model assessed as change in heart rate at 100 mg/kg, po qd measured on day 2; format: organism-based, Saimiri sciureus; design: dose 100 mg/kg, route oral; conditions: in vivo
Outline: (§5)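 Heart rate in restrained, tail-warmed squirrel monkeys was counted manually from the tail-cuff pressure record. Daily gavage used a suspension in 3% cornstarch, 5% PEG-400 and 1 drop Tween 80 per 10 mL. Monitoring was at 1.5, 3, 5 and 24 h after each dose, and the peak change per administration is reported. Paired t test.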

[9] = tested on: Squirrel monkey; test: Antihypertensive activity in normotensive squirrel monkey model assessed as decrease in systolic blood pressure at 100 mg/kg, po qd measured on day 2 by sphygmomanometry; format: functional, Saimiri sciureus, Artery; outline: as §4
[10] = tested on: Squirrel monkey; test: Toxicity in normotensive squirrel monkey model assessed as change in heart rate at 100 mg/kg, po qd measured on day 3; format: organism-based, Saimiri sciureus; design: dose 100 mg/kg, route oral; conditions: in vivo; outline: as §5
[11] = tested on: Canis familiaris; test: Antihypertensive activity in unanesthetized renal hypertensive Mongrel dog model assessed as change in mean blood pressure at 30 mg/kg, po qd measured on day 2; format: functional, Canis lupus familiaris
Outline: (§6)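 Unanesthetized renal hypertensive dogs. Arterial pressure was recorded via a hypodermic needle and polyethylene tubing to a pressure transducer. Drug was given orally once daily as solid in a gelatin capsule. Pressure was determined 1.5, 3, 6 and 24 h after each dose, and the maximum change over each daily monitored session is reported.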

[12] = tested on: Canis familiaris; test: Antihypertensive activity in unanesthetized renal hypertensive Mongrel dog model assessed as change in mean blood pressure at 30 mg/kg, po qd measured on day 1; format: functional, Canis lupus familiaris; outline: as §6
[13] = tested on: Squirrel monkey; test: Antihypertensive activity in normotensive squirrel monkey model assessed as decrease in systolic blood pressure at 100 mg/kg, po qd measured on day 1 by sphygmomanometry; format: functional, Saimiri sciureus, Artery; outline: as §4
[14] = tested on: Squirrel monkey; test: Toxicity in normotensive squirrel monkey model at 100 mg/kg, po qd measured on day 3; format: organism-based, Saimiri sciureus; design: dose 100 mg/kg, route oral; conditions: in vivo
[15] = tested on: Squirrel monkey; test: Toxicity in normotensive squirrel monkey model assessed as change in heart rate at 100 mg/kg, po qd measured on day 1; format: organism-based, Saimiri sciureus; design: dose 100 mg/kg, route oral; conditions: in vivo; outline: as §5
[16] = tested on: Canis familiaris; test: Toxicity in unanesthetized renal hypertensive Mongrel dog model assessed as change in heart rate at 30 mg/kg, po qd measured on day 3; format: organism-based, Canis lupus familiaris; design: dose 30 mg/kg, route oral; conditions: in vivo; outline: as §2
[17] = tested on: Canis familiaris; test: Antihypertensive activity in unanesthetized renal hypertensive Mongrel dog model assessed as change in mean blood pressure at 30 mg/kg, po qd measured on day 3; format: functional, Canis lupus familiaris; outline: as §6
[18] = tested on: Rattus norvegicus; test: Toxicity in spontaneous hypertensive rat model assessed as effect on heart rate at 100 mg/kg, po administered for 2 to 4 days; format: organism-based; design: dose 100 mg/kg, route oral; conditions: in vivo; outline: as §3

Structure (SMILES)	Activity [1]	further results
O=C([O-])c1ccc([S+]([O-])Cc2cccc(Br)c2)cn1.[Na+] (stereo not given)	>20 mmHg	
O=C(O)c1ccc(SCCCCl)cn1	>20 mmHg	
O=C(O)c1ccc(SCc2ccc(Cl)cc2)cn1	>40 mmHg	
COc1ccc(CSc2ccc(C(=O)[O-])nc2)cc1.[Na+]	<20 mmHg	
COc1cccc(C[S+]([O-])c2ccc(C(=O)O)nc2)c1 (stereo not given)	<20 mmHg	
O=C(O)c1ccc(SCc2cccc(Cl)c2)cn1	>40 mmHg	
O=C(O)c1ccc(SCc2cccc(C(F)(F)F)c2)cn1	>40 mmHg	Activity [2]: >80 mmHg; Activity [3]: 5 bpm; Activity [4]: Non-toxic; Activity [5]: 9 bpm; Activity [6]: Toxic; Activity [7]: -25 mmHg; Activity [8]: -26 bpm; Activity [9]: -25 mmHg; Activity [10]: -20 bpm; Activity [11]: 22 mmHg; Activity [12]: 12 mmHg; Activity [13]: -27 mmHg; Activity [14]: Toxic; Activity [15]: -40 bpm; Activity [16]: -12 bpm; Activity [17]: 24 mmHg
CCCCSc1ccc(C(=O)O)nc1	>20 mmHg	Activity [18]: Non-toxic
O=C([O-])c1ccc(SCc2c(Cl)cccc2Cl)cn1.[Na+]	<20 mmHg	
O=C([O-])c1ccc(SCc2ccc(F)cc2)cn1.[Na+]	>20 mmHg	
O=C(O)c1ccc(Sc2cccc(Cl)c2)cn1	>20 mmHg	
N#Cc1cccc(CSc2ccc(C(=O)[O-])nc2)c1.[Na+]	>20 mmHg	
O=C(O)c1ccc(SCc2ccccc2)cn1	>40 mmHg	
CC(c1cccc(C(F)(F)F)c1)[S+]([O-])c1ccc(C(=O)O)nc1 (stereo not given)	>20 mmHg	
CCCC(Sc1ccc(C(=O)O)nc1)c1cccc(C(F)(F)F)c1 (stereo not given)	>20 mmHg	
O=C([O-])c1ccc(SCc2ccc(Br)cc2)cn1.[Na+]	>40 mmHg	
O=C([O-])c1ccc(S(=O)(=O)Cc2cccc(C(F)(F)F)c2)cn1.[Na+]	<20 mmHg	
COc1ccc(C[S+]([O-])c2ccc(C(=O)O)nc2)cc1 (stereo not given)	>20 mmHg	
